Article PMC2901243 (Nuclear medicine and biology, 2010)

Molecular target: SSTR2 (Rattus norvegicus, UniProt P30680)
Type: binding
Settings: Re-cyclized analogues, in vitro, AR42J cells
In short: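 Trypsinized rat AR42J pancreatic carcinoma cells, 2 × 10⁶/well in RPMI 1640, were incubated 2 h at 37 °C (5% CO₂) with HPLC-purified ¹¹¹In-DOTA-TIDE (0.2 μCi/well) and test compound at 10⁻⁴ to 10⁻¹³ M, in triplicate. Cells were pelleted, washed three times with 4 °C medium, and counted for γ radioactivity. IC₅₀ was taken from sigmoidal fits of % bound tracer vs log concentration.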

Sequence of SSTR2 (P30680 whole entry): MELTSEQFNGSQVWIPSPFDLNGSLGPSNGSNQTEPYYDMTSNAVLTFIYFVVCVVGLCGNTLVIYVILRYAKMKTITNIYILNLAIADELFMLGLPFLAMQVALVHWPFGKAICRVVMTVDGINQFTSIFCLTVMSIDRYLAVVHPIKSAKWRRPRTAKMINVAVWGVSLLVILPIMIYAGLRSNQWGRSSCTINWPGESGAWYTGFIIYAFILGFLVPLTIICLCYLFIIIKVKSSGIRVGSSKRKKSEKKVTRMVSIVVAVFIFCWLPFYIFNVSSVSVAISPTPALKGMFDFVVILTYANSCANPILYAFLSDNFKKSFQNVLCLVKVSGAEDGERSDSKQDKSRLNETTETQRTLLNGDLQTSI

- affinity toward somatostatin subtype 2 receptors (in words): moderate affinity
Substance: Ac-Cys-Cys-Tyr-DTrp-Lys-Thr-Cys-Thr(OH) [analogue 4]
